Experimental data collected from several papers.
Protocols differ between the studies behind these lines.
LRRK2 G2019S: Leucine-rich repeat serine/threonine-protein kinase 2 (LRRK2, Homo sapiens, UniProt Q5S007, G2019S)
LRRK2: Leucine-rich repeat serine/threonine-protein kinase 2 (LRRK2, Homo sapiens, UniProt Q5S007)

Compound	target	read-out	action	method	tested at	endpoint	value
CCc1ccccc1C(=O)Nc1n[nH]c2c(C)c(F)c(C3C(C#N)=C(C)N(C)C(C)=C3C#N)cc12	LRRK2 G2019S	cell-free assay		competition with immobilised ligand	1 µM	remaining binding	100%
COc1cc(-c2cc(-c3ccc(N4CCNCC4)cc3)cnc2N)cc(OC)c1OC	LRRK2	enzyme activity	inhibitor		0.1 µM	inhibition	6%
CN(C)C1CCN(CC#Cc2nn(C3CCCC3)c3nc(NCc4ccccc4)ncc23)C1 (stereo not drawn)	LRRK2	enzyme activity	inhibitor	FRET	10 µM	inhibition	7%
N[C@@H]1CCN(c2nccc(-c3cnn4ncccc34)n2)C1	LRRK2	binding			1 µM	remaining binding	100%
CC(C)CC(=O)N1CCc2nc(-c3ccc(Br)cc3)nc(N(C)Cc3ccccc3)c2C1	LRRK2 G2019S	cell-free assay		competition with immobilised ligand	0.1 µM	remaining binding	100%
O=C1Nc2ccc(Cl)cc2C1=Cc1cc(Cl)c(O)c(Cl)c1	LRRK2	cell-free assay			0.5 µM	remaining signal	11%
COc1cc2nccc(Oc3ccc(NC(=O)c4c5n(n(-c6ccc(F)cc6)c4=O)CCCC5)cc3)c2cc1OC	LRRK2	enzyme activity	inhibitor		0.1 µM	inhibition	0%
O=C(Nc1cnc(Oc2ccc(F)cc2)nc1)N1CCc2ncccc2[C@@H]1c1ccc(F)cc1	LRRK2	cell-free assay		competition with immobilised ligand	1 µM	remaining binding	83%
Cc1ccc(C(=O)Nc2ccc(CN3CCN(C)CC3)c(C(F)(F)F)c2)cc1C#Cc1cnc2cccnn12	LRRK2	enzyme activity	inhibitor		23.5 nM	remaining activity	83%
COc1cc(Cl)c(C(=O)N[C@@H](CN[C@H]2CC[C@@H](N)CC2)Cc2ccc(C#N)cc2)cc1-c1ccc(CN[C@H](C)c2ccc(C)cc2)o1	LRRK2	enzyme activity	inhibitor		1 µM	remaining activity	104%
Cc1ccc(Nc2nccc(N(C)c3ccc4c(C)n(C)nc4c3)n2)cc1S(N)(=O)=O	LRRK2	enzyme activity	inhibitor		0.5 µM	remaining activity	109%
CC(C)(O)[C@H]1CC[C@H](Nc2ccc3ncc(-c4cccc(C(F)(F)F)c4)n3n2)CC1	LRRK2	enzyme activity	inhibitor		1 µM	remaining activity	66.1%
N#Cc1ccc(Nc2ccc3[nH]c(=O)[nH]c3c2)c(Cl)c1	LRRK2 G2019S	cell-free assay		competition with immobilised ligand	1 µM	remaining binding	93%
N#CCCc1ccc2c(c1)-c1[nH]c3ccc([N+](=O)[O-])cc3c1CC(=O)N2	LRRK2	cell-free assay			0.5 µM	remaining signal	73.8%
CC(C)(C)c1nc(-c2cccc(NS(=O)(=O)c3c(F)cccc3F)c2F)c(-c2ccnc(N)n2)s1	LRRK2	enzyme activity	inhibitor	radiometric	1 µM	remaining activity	102%
Cc1sc(C(=O)NC2COC2)cc1-n1cc(NC(=O)Nc2c(F)cccc2Cl)cn1	LRRK2	enzyme activity	inhibitor		10 µM	remaining activity	101%
CN(C)CC#Cc1ccc(OCCCc2sc(N3CCc4cccc(C(=O)Nc5nc6ccccc6s5)c4C3)nc2C(=O)O)c(F)c1	LRRK2 G2019S	cell-free assay		competition with immobilised ligand	1 µM	remaining binding	100%
Cc1cc(NC(=O)c2cccc3cc(-c4cccc5[nH]nc(N)c45)ccc23)ccc1F	LRRK2	enzyme activity	inhibitor		0.1 µM	activity vs control	98%
COc1ccc2c(c1)O[C@@H](c1ccc(OC)c(OC)c1)C[C@H]2NC(=O)C1(c2ccc3c(c2)OC(F)(F)O3)CC1	LRRK2	cell-free assay		competition with immobilised ligand	1 µM	remaining binding	87%
c1cnn2ncc(-c3ccnc(N4CCC45COC5)n3)c2c1	LRRK2 G2019S	binding			1 µM	remaining binding	21%
C[C@H](NC(=O)c1cnc2n1[C@](C)(Cc1ccc(C#N)cc1)C(=O)N2c1cc(Cl)c(F)c(Cl)c1)C(=O)NC1(c2ccccn2)CC1	LRRK2 G2019S	cell-free assay		competition with immobilised ligand	1 µM	remaining binding	100%
CN(c1nccc(-c2cnn3ncccc23)n1)C1CC1	LRRK2 G2019S	binding			1 µM	remaining binding	100%
Nc1ncnc2occ(-c3ccc(NC(=O)Nc4cc(C(F)(F)F)ccc4F)cc3)c12	LRRK2	cell-free assay	inhibitor		20 µM	remaining signal	5.2%
Cc1cnn2ncc(-c3ccnc(N(C)C)n3)c2c1	LRRK2 G2019S	binding			1 µM	remaining binding	100%
O=C(O)[C@H]1[C@H](Cn2nnc3ccccc3c2=O)CC[C@@H]1C(=O)c1ccc(OCCC2CCOCC2)cc1	LRRK2 G2019S	cell-free assay		competition with immobilised ligand	1 µM	remaining binding	100%
CC1CCCN1c1nccc(-c2cnn3ncccc23)n1 (stereo not drawn)	LRRK2	binding			1 µM	remaining binding	100%
CN1CC(Oc2cnc(C#N)cc2-c2ccn3nc(NC(=O)C4CC4)cc3c2)C1	LRRK2	enzyme activity	inhibitor		1 µM	inhibition	-19%
